Rows were chosen to be rich in hits. Some 3.6% of all compounds tested hit in one or more screens of this group.
HIF activator = HIF pathway transcriptional activation. activation, % at 7.5 µM (by protocol). U2OS HRE-luciferase reporter, luminescence; normalized: DMSO 0%, desferrioxamine 100%. 300,000 tested, 0.32% active;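 active = mean activation of at least 10% of the iron chelator positive control signal, with at least half of replicates also reaching 10%; inconclusive = mean and replicate majority disagree about reaching 10%; inactive = mean and most replicates under 10%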
T cruzi inh = T. cruzi replication inhibition; T. cruzi beta-gal in NIH3T3, luminescence, 90 h; inhibition, % (concentration not given with the values); 300,000 tested, 1.4% active; AID 1885;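 active = mean inhibition across valid replicates above about 55%, limit read from the data; inconclusive = mean below that limit but half or more replicates reach it; inactive = mean below it, under half of replicates reach it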;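 note: signal also drops with host cell toxicity which is not excluded here; higher percent means less beta-gal luminescence so fewer parasites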
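System: NIH/3T3 fibroblasts plus reporter T. cruzi. Medium: DMEM plus 2% FBS. Probe or stimulus: 5000 reporter trypomastigotes per well. Compound: single 50 nL compound addition per well in DMSO. Incubation: co-culture of at least 90 h after 3 h attachment. Detection: GalScreen β-gal luminescence, detergent lysis, 60 min. Evaluation: parasite load inhibition, %.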
SKKanGAS inh = blocks kanamycin growth of S. pyogenes SKKanGAS strain. BacTiter-Glo, 6 h. 300,000 tested, 1.3% active. inhibition, % at 7.5 µM;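 active = mean replicate score, as percent of positive control median, at least 50; inconclusive = mean below 50 but one replicate at or above 50; inactive = mean and every replicate below 50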;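 note: strain carries kanamycin resistance gene driven by streptokinase promoter and grows in 40 µg/ml kanamycin; loss of luminescence reflects streptokinase promoter inhibition or plain growth inhibition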
CSC inhib = cancer stem cell inhibition; cancer stem cell-like cells viability, luminescence; inhibition, % at 7.5 µM; 300,000 tested, 1.1% active; AID 2717; in the data active = inhibition above about 75%; inconclusive = no clear call, values can overlap the other calls; tested in HMLE shEcad cells
PfHsp90 set2 = inhibits growth of yeast expressing Plasmodium falciparum Hsp90; S. cerevisiae expressing PfHsp90, BacTiter-Glo ATP, 48 h; yeast lacking PDR1 and PDR3 efflux regulators; inhibition, % at 9.4 µM; 310,000 tested, 0.32% active;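 active = every replicate shows inhibition above about 80%, whatever the replicate mean, limit read from the data; inconclusive = mean inhibition reaches the set limit but some replicate falls short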
Beta cell apopt = blocks beta cell apoptosis. protection from apoptosis, % (no concentration beside the values). INS-1E cytokine-induced death, ATP luminescence, 48 h; percent of positive-control rescue, neutral wells zero. 300,000 tested, 0.8% active;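 active = Every replicate reaches about 75%, or at least half do and their mean reaches it too, limit read from the data; inconclusive = At least half of replicates reach the limit but their mean does not; inactive = Under half of replicates reach the limit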;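 note: higher means more ATP so stronger rescue from cytokine killing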
A number is an active result; 0 = inactive; ? = inconclusive; - = no result shown.

SMILES | HIF activator | T cruzi inh | SKKanGAS inh | CSC inhib | PfHsp90 set2 | Beta cell apopt
CCN(C(=O)CC(C)C)c1nnc(Cn2nnc3ccccc32)s1 | 0 | 0 | 0 | 0 | 0 | 0
O=C(NC(=S)Nc1ccc(Oc2ccccc2)cc1)c1ccc(Cl)cc1 | 0 | 62 | 0 | 0 | 0 | 0
Cn1nnnc1N=N/C(=N/Nc1ccccc1)c1ccccc1 | 181.9 | 0 | 0 | 0 | 96.8 | 125.9
O=C(Nc1ccc(F)cc1F)Nc1csc2ccccc12 | 0 | 0 | 0 | 0 | - | 0
O=C(COc1ccc(Cl)cc1Cl)NNC(=S)NC(=O)c1ccco1 | 0 | 0 | 94.6 | 0 | 0 | 0
Brc1ccc2c(c1)CN1CCCC1=N2 | 0 | 0 | 0 | 0 | 0 | 0
COc1ccc(C(NC(=O)C(C)C)c2ccc3cccnc3c2O)cc1 (stereo not drawn) | 121 | 0 | 55 | 104 | 0 | 104
OCCNCC(O)Cn1c2ccccc2c2ccccc21 (stereo not drawn) | 0 | 0 | 0 | 0 | 0 | 0
O=C(NCc1ccc2c(c1)OCO2)c1ccc(Br)cc1 | 0 | 0 | 0 | 0 | 89 | 0
O=c1oc2ccccc2cc1-c1nc2c(s1)CCc1ccccc1-2 | 0 | 0 | 0 | 0 | 0 | 0
CC(C)N1CCN(c2ccc(OCC3COC(Cn4cncn4)(c4ccc(Cl)cc4Cl)O3)cc2)CC1 (stereo not drawn) | - | - | - | - | 113 | -
OCC1OC(n2cnc3c(/C=C(\O)c4ccccc4)ncnc32)C(O)C1O (stereo not drawn) | - | - | - | - | 0 | -
CCN1CCN(S(=O)(=O)c2ccc(Cl)c(C(=O)N(C)Cc3ccc(C(C)(C)C)cc3)c2)CC1 | - | - | - | - | 0 | -
COc1cc(/C=N/Nc2nc(Nc3ccc(C)cc3)nc(-n3nc(C)cc3C)n2)cc(OC)c1OC | 0 | 58.1 | 74.0 | 0 | 0 | 0
Cc1cc(=O)c2c(o1)C(=O)c1occc1C2=O | - | - | - | - | 0 | -
CCOc1ccc2oc(C(=O)OCC(=O)N3CC(C)OC(C)C3)c(C)c2c1 (stereo not drawn) | - | - | - | 0 | 0 | 0
NC(=O)NC(=O)COC(=O)c1ccc(Cl)c(S(=O)(=O)N(Cc2ccccc2)c2ccc(Cl)cc2)c1 | 0 | 0 | 0 | 86 | 0 | 0
CC1(C)N=C(N)N=C(N)N1c1cccc(CN)c1 | 0 | 0 | 0 | 0 | 0 | -
Cc1noc(C)c1S(=O)(=O)Nc1ccc2c(c1)C(=O)N([C@H](C)CO)C[C@H](C)[C@@H](CN(C)C(=O)NC1CCCCC1)O2 | - | - | - | 0 | 0 | 0
Cc1ccccc1C(=O)NC(=S)Nc1ccc(Oc2ccc(Cl)cc2)cc1 | 0 | 0 | 0 | 0 | 0 | 0
CCN(CC)S(=O)(=O)c1ccc(N/N=C(\C)c2ccc(OC)cc2O)nc1 | 9.6 | 0 | 82 | 0 | 0 | 97
CCCCCCSc1cc(-c2nc3cnccn3c2NCCCC)ccc1OC | - | - | - | 104.8 | 0 | 0
COc1ccc2nc(C)cc(Nc3ccc(N4CCN(C)CC4)cc3)c2c1 | 0 | 0 | 0 | 0 | 0 | 0
COc1ccc(S(=O)(=O)Nc2nc3ccccc3nc2Nc2cccc(C(=O)O)c2)cc1 | 0 | 0 | 0 | 0 | 0 | 0
O=C(c1ccc(O)cc1)c1ccc(C(=O)c2ccc(O)cc2)cc1 | 0 | 0 | 83.0 | 0 | - | 0
SMILES | HIF activator | T cruzi inh | SKKanGAS inh | CSC inhib | PfHsp90 set2 | Beta cell apopt
CC(C)C1Nc2c(O)cc(Cl)c([N+](=O)[O-])c2C2C=CCC21 (stereo not drawn) | 0 | 0 | 79 | - | 110 | -
C[C@@]12CCC=C[C@H]1[C@H](c1ccccc1Br)N(Cc1ccccc1)C2=O | - | - | - | - | 0 | -
COc1ccc(CN2CCN(CCSc3ccc(C)cc3)CC2)c(OC)c1OC | 0 | 0 | 0 | 0 | 0 | 123
CSC(=NS(=O)(=O)c1ccc(N)cc1)NS(=O)(=O)c1cccs1 | - | - | - | - | 0 | -
CCCCCNCc1ccc(Cl)cc1 | 0 | 0 | 0 | - | - | 0
COc1ccc(-c2ccc([C@H]3[C@H]4C=CC[C@@H](C)[C@@H]4C(=O)N3Cc3ccccc3)c(F)c2)cc1 | 0 | 0 | 0 | 0 | 0 | 0
COc1ccccc1-n1c(CNC(=O)c2ccco2)n[nH]c1=S | 0 | 0 | 0 | 0 | 0 | 0
O=C(/C=C/c1cccc([N+](=O)[O-])c1)c1cccs1 | 0 | 0 | 0 | 0 | 93 | 0
Nc1nc(N)c2cc(Sc3ccc4ccccc4c3)ccc2n1 | 0 | 58 | 109 | 119 | - | 109
O=C(CCNS(=O)(=O)c1ccccc1C(F)(F)F)N1CCN(S(=O)(=O)c2cccc(F)c2)CC1 | 0 | 0 | 0 | 0 | 0 | 0
COc1ccc(CCn2c(SCCN3CCCCC3)nc3ccccc3c2=O)cc1OC | 0 | 66.6 | 0 | 0 | 0 | 0
Cc1nc2ccc(CN(C)c3ccc(C(=O)N[C@@H](CCC(=O)O)C(=O)O)s3)cc2c(=O)[nH]1 | 0 | 0 | 0 | 75 | - | 0
O=C(Oc1cccc2cccnc12)c1ccc(N2C(=O)C3C4CCC(C4)C3C2=O)cc1 (stereo not drawn) | 0 | 0 | 0 | 0 | 0 | 0
CCOc1ccc(OCCC(=O)NNC(=O)c2cc(OC)c(OC)c(OC)c2)cc1 | 0 | 0 | 0 | 0 | - | 0
CCCn1c(Nc2nc3ccccc3n2C)nc2ccccc21 | 0 | 0 | 0 | 104 | 0 | 111
Cc1ccc2oc3ccccc3c(=O)c2c1 | - | - | - | - | 0 | -
COc1ccc(C)cc1N1C(=N)/C(=C2/Nc3ccccc3S2)C(c2ccccc2)C1=O (stereo not drawn) | - | - | - | 112 | 0 | 0
Cc1cc(NC(=O)CNCC(c2ccccc2)N(C)C)c([N+](=O)[O-])cc1C (stereo not drawn) | 0 | 0 | 0 | 0 | 0 | -
COc1ccc(C2=C(c3ccc(OC)c(OC)c3)CN3CCCCC3C2)cc1 (stereo not drawn) | - | - | - | 0 | 0 | 0
CC(=O)/C(=N/Nc1ccc(Br)cc1)N1CCCc2ccccc21 | 0 | 0 | 51.5 | 0 | 0 | 0
CCOC(=O)CN(C(=O)COc1nc(C)cc(C)c1C#N)c1cccc(Cl)c1 | 25 | 0 | 0 | 0 | 0 | 0
O=C(Nc1ccc(S(=O)(=O)Nc2ncccn2)cc1)C12CC3CC(CC(Cl)(C3)C1)C2 | - | - | - | 0 | - | 0
O=C(C1CCC(CNS(=O)(=O)c2cccc3nsnc23)CC1)N1CCN(c2ccccn2)CC1 (stereo not drawn) | 0 | 0 | 0 | 0 | 0 | 0
COC(=O)c1cc(S(=O)(=O)Nc2cccc(C)c2C)cn1C | 0 | 0 | 0 | 0 | 0 | 0
O=C(N/N=C\c1ccc([N+](=O)[O-])o1)c1cncc(Br)c1 | 0 | 58 | 0 | 0 | 0 | -
